Reference: ChEMBL document CHEMBL2062401, “New pyrimido[5,4-e]pyrrolo[1,2-c]pyrimidines: synthesis, 2D-QSAR, anti-inflammatory, analgesic and ulcerogenicity studies” (Eur J Med Chem, 2012)

Assays:
Rattus norvegicus [1] = experiment: Antiinflammatory activity in Wistar albino rat assessed as inhibition of carrageenan-induced paw edema at 0.029 mmol/kg, po dosed 1 hr before carrageenan challenge measured 4 hrs post carrageenan-induced inflammation
Mus musculus [2] = experiment: Analgesic activity in Swiss albino mouse assessed as inhibition of acetic acid-induced writhing at 0.029 mmol/kg. po dosed 1 hr before acetic acid challenge and measured during 30 mins post acetic acid challenge relative to indomethacin; format: functional; details: read-out: INH
Method in brief: (§1)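 Swiss albino mice of either sex, 18–22 g, six per group. Oral suspension at 0.029 mmol/kg given 1 h before 0.3 ml of 1% acetic acid i.p. Contractions counted for 30 min, starting 5 min after injection. % protection = (n − n')/n × 100 against control writhing. Potency% = % inhibition of test / % inhibition of indomethacin × 100. Mean ± SEM, ANOVA with post hoc test.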

Rattus norvegicus [3] = experiment: Antiinflammatory activity in Wistar albino rat assessed as inhibition of carrageenan-induced paw edema at 0.029 mmol/kg, po dosed 1 hr before carrageenan challenge measured 1 hr post carrageenan-induced inflammation; format: functional
Method in brief: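 Wistar albino rats of both sexes, 120–150 g, six per group, food withdrawn the day before. Given orally 0.029 mmol/kg in saline with a few drops of Tween 80, by stomach tube, 1 h before subplantar s.c. carrageenan (0.1 ml of 1%) into the right hind paw. Paw thickness measured at 1, 2, 3 and 4 h against baseline. % inhibition = 100 × (1 − Vt/Vc).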

Rattus norvegicus [4] = experiment: Antiinflammatory activity in Wistar albino rat assessed as inhibition of carrageenan-induced paw edema at 0.029 mmol/kg, po dosed 1 hr before carrageenan challenge measured 2 hrs post carrageenan-induced inflammation
Rattus norvegicus [5] = experiment: Antiinflammatory activity in Wistar albino rat assessed as inhibition of carrageenan-induced paw edema at 0.029 mmol/kg, po dosed 1 hr before carrageenan challenge measured 3 hrs post carrageenan-induced inflammation
Mus musculus [6] = experiment: Analgesic activity in Swiss albino mouse assessed as inhibition of acetic acid-induced writhing at 0.029 mmol/kg. po dosed 1 hr before acetic acid challenge and measured during 30 mins post acetic acid challenge; format: functional
Method in brief: as §1

[7] = Lipophilicity, log P of the compound; format: physicochemical; details: octanol/water
Rattus norvegicus [8] = experiment: Gastrointestinal toxicity in Wistar albino rat assessed as incidence of stomach ulceration at 0.029 mmol/kg, po; format: organism-based; details: in vivo
Method in brief: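 Rats given single oral dose suspended in saline with few drops Tween 80 (groups of 6); killed under deep ether anaesthesia 5 h after treatment; stomach opened along greater curvature and examined for lesions or bleeding; ulceration expressed as number of rats affected per group.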

| SMILES | inhibition in vivo at 29 µmol/kg (Rattus norvegicus [1]) | writhing inhibition relative to indomethacin (potency %) at 29 µmol/kg (Mus musculus [2]) | inhibition in vivo at 29 µmol/kg (Rattus norvegicus [3]) | inhibition in vivo at 29 µmol/kg (Rattus norvegicus [4]) | inhibition in vivo at 29 µmol/kg (Rattus norvegicus [5]) | inhibition in vivo at 29 µmol/kg (Mus musculus [6]) | logP [7] | Activity (Rattus norvegicus [8]) |
| --- | --- | --- | --- | --- | --- | --- | --- | --- |
| C/C(=N\NC(=O)c1nc2c(c(=O)[nH]1)C1CCCN1C(=O)N2c1ccccc1)c1ccccc1 (centres undefined) | 61% | 102% | 61% | 44% | 53% | 67.5% | 3.28 | Toxic |
| O=C(N/N=C/c1ccccc1O)c1nc2c(c(=O)[nH]1)C1CCCN1C(=O)N2c1ccccc1 (centres undefined) | 47% | 104% | 53% | 34% | 46% | 68.9% | 2.46 | Toxic |
| O=C(N/N=C/c1ccc(Cl)cc1)c1nc2c(c(=O)[nH]1)C1CCCN1C(=O)N2c1ccccc1 (centres undefined) | 38% | 52.7% | 54% | 32% | 44% | 34.8% | 3.36 | Non-toxic |
| Cc1cc(=O)n(C(=O)c2nc3c(c(=O)[nH]2)C2CCCN2C(=O)N3c2ccccc2)[nH]1 (centres undefined) | 62% | 92.2% | 57% | 34% | 57% | 61% | 0.772 | Non-toxic |
| CCO/C=N/NC(=O)c1nc2c(c(=O)[nH]1)C1CCCN1C(=O)N2c1ccccc1 (centres undefined) | 55% | 37.7% | 47% | 55% | 64% | 24.9% | 1.44 | Non-toxic |
| Nc1cc(=O)[nH]n1C(=O)c1nc2c(c(=O)[nH]1)C1CCCN1C(=O)N2c1ccccc1 (centres undefined) | 50% | 106% | 50% | 20% | 45% | 70.3% | 0.517 | Non-toxic |
| O=C(N/N=C/c1ccccc1)c1nc2c(c(=O)[nH]1)C1CCCN1C(=O)N2c1ccccc1 (centres undefined) | 50% | 87.2% | 68% | 41% | 53% | 57.6% | 3.35 | Toxic |
| O=C1CC(O)=NN1C(=O)c1nc2c(c(=O)[nH]1)C1CCCN1C(=O)N2c1ccccc1 (centres undefined) | 65% | 93.6% | 68% | 44% | 49% | 61.9% | 0.693 | Non-toxic |
| COc1ccc(/C=N/NC(=O)c2nc3c(c(=O)[nH]2)C2CCCN2C(=O)N3c2ccccc2)cc1O (centres undefined) | 46% | 66.2% | 18% | 15% | 46% | 43.8% | 2.42 | Non-toxic |
| CC(C)=NNC(=O)c1nc2c(c(=O)[nH]1)C1CCCN1C(=O)N2c1ccccc1 (centres undefined) | 36% | 89% | 26% | 23% | 35% | 58.8% |  | Non-toxic |
